Experimental data pooled from the literature.
Protocols differ between the studies behind these lines.
MTNR1A: Melatonin receptor type 1A (MTNR1A, Homo sapiens, UniProt P48039)
ROCK1: Rho-associated protein kinase 1 (ROCK1, Homo sapiens, UniProt Q13464)
FAAH: Fatty-acid amide hydrolase 1 (FAAH, Homo sapiens, UniProt O00519)
BDKRB1: B1 bradykinin receptor (BDKRB1, Homo sapiens, UniProt P46663)
PTGS1: Prostaglandin G/H synthase 1 (PTGS1, Homo sapiens, UniProt P23219)
MMP3: Stromelysin-1 (MMP3, Homo sapiens, UniProt P08254)
USP10: Ubiquitin carboxyl-terminal hydrolase 10 (USP10, Homo sapiens, UniProt Q14694)

| SMILES | target | test | conditions | inhibition [%] |
| --- | --- | --- | --- | --- |
| OC(c1ccc(F)cc1)C(F)(F)CCN1CCC(O)(c2ccc(Cl)cc2)CC1 (racemic) | Sigma intracellular receptor 2 (Tmem97, Rattus norvegicus, UniProt Q5U3Y7) | ligand displacement, radioligand | 10 µM | > 50 |
| CC(C)N1CCC[C@H]1CNC(=O)c1cn(C2CCCC2)c(=O)c2c1c1ccccc1n2C | MTNR1A | ligand displacement, radioligand | 10 µM | 37 |
| C#Cc1n[nH]c2c(-c3cn([C@@H](C)c4ccccc4)c(=O)[nH]c3=O)cc(F)cc12 | ROCK1 | enzyme activity, inhibitor | 0.1 µM | 3.5 |
| COc1cccc(N(C)C(=O)Oc2nsnc2N2CCCCC2)c1 | FAAH | enzyme activity, inhibitor | 10 µM, cell membranes | 17 |
| CN(CCN1CCC(OC(=O)Nc2ccccc2-c2ccccc2)CC1)C(=O)c1ccc(CN2CCC(C(N)=O)CC2)cc1 | BDKRB1 | ligand displacement, radioligand | 1 µM | 0 |
| O=C(Cc1c[nH]c2cc(Cl)ccc12)N1CCC(n2ccnc2)CC1 | Trypanothione synthetase (Trypanosoma cruzi, UniProt Q9GT49) | enzyme activity, inhibitor, absorbance | 25 µM | 6.2 |
| Cn1cc(-c2cccc(N3CCc4c(sc5c4CC(C)(C)C5)C3=O)c2CO)cc(Nc2ccncn2)c1=O | Mitogen-activated protein kinase kinase kinase 8 (MAP3K8, Homo sapiens, UniProt P41279) | enzyme activity, inhibitor | 1 µM | 16 |
| c1ccc(C(NCCNC(c2ccccc2)c2ccccc2)c2ccccc2)cc1 | Gastrin/cholecystokinin type B receptor (CCKBR, Homo sapiens, UniProt P32239) | cell-free assay | 10 µM | 33 |
| CN(C(=O)Oc1nsnc1N1CCCCC1)C1CCCCC1 | FAAH | enzyme activity, inhibitor | 10 µM, cell membranes | 16 |
| O=C(Nc1cccnn1)N1CCN([C@@H]2CCOc3cc(C(F)(F)F)ccc32)CC1 | MTNR1A | ligand displacement | 20 µM | 16 |
| COc1cc(Nc2ncc(F)c(Nc3ccc4c(n3)NC(=O)C(C)(C)O4)n2)cc(OC)c1OC | Serine/threonine-protein kinase ULK3 (ULK3, Homo sapiens, UniProt Q6PHR2) | binding | 10 µM | 100 |
| Cc1ncc(C)n2nc(/C=C/c3nc(N4CCCC4)cc(N4CCOCC4)n3)nc12 | PTGS1 | enzyme activity, inhibitor | 10 µM | 10 |
| COCc1c(-c2cc3cc(C)cc(OC)c3s2)c2c(N)ncnn2c1CN1CCNC(=O)C1 | Tyrosine-protein kinase receptor Tie-1 (TIE1, Homo sapiens, UniProt P35590) | cell-free assay, competition with immobilised ligand | 1 µM | 83 |
| CN(C(=O)Oc1nsnc1N1CCCCC1)c1cccc(F)c1 | FAAH | enzyme activity, inhibitor | 10 µM, cell membranes | 48 |
| CCCCc1ccc(C(=O)O)nc1 | MMP3 | enzyme activity, inhibitor | 1 mM, pH 6 | > 80 |
| C[C@@H](O)[C@H](N)C(=O)N1CCC[C@H]1C(=O)N1CCC[C@H]1C(=O)N[C@H](C(N)=O)[C@@H](C)O | FAAH | enzyme activity, inhibitor | 30 µM | -15 |

| SMILES | target | test | conditions | inhibition [%] |
| --- | --- | --- | --- | --- |
| Cc1cccc(N(C)C(=O)Oc2nsnc2N2CCCCC2)c1 | FAAH | enzyme activity, inhibitor | 10 µM, cell membranes | 9 |
| CCOC(=O)c1ccc(OC(=O)CCCCCNC(=N)N)cc1 | USP10 | enzyme activity, inhibitor | 10 µM | 3 |
| CCN(CC)CCCC[C@H](NC(=O)[C@H](CC(C)C)NC(=O)[C@H](C)NC(=O)[C@H](Cc1ccccc1)NC(=O)c1ccc(C(C)(C)C)cc1)C(=O)N[C@@H](CO)C(=O)OC | MTNR1A | ligand displacement, radioligand | 10 µM | 8 |
| COCCN(CCOC)C(=O)[C@@]12C[C@@H]1[C@@H](n1cnc3c(NC(C4CC4)C4CC4)nc(Cl)nc31)[C@H](O)[C@@H]2O | 5-hydroxytryptamine receptor 2C (HTR2C, Homo sapiens, UniProt P28335) | ligand displacement, radioligand | 10 µM | 38 |
| Cc1cc(C)c(N(C)C(=O)Oc2nsnc2N2CCCCC2)c(C)c1 | FAAH | enzyme activity, inhibitor | 10 µM, cell membranes | 7 |
| N=C(N)c1ccc2cc(OC(=O)c3ccc(N=C(N)N)cc3)ccc2c1 | MMP3 | enzyme activity, inhibitor | 10 µM | 0 |
| COc1ccc(S(=O)(=O)N2CCCCC2)cc1C | BDKRB1 | ligand displacement, radioligand | 10 µM | < 30 |
| CN(C)C(=O)COC(=O)Cc1ccc(OC(=O)c2ccc(NC(=N)N)cc2)cc1 | USP10 | enzyme activity, inhibitor | 10 µM | 2 |
| CN(C(=O)Oc1nsnc1N1CCCCC1)c1ccc(F)cc1 | FAAH | enzyme activity, inhibitor | 10 µM, cell membranes | 22 |
| Clc1ccc2c(C3CCN(CCc4c[nH]c5ccccc45)CC3)c[nH]c2c1 | PTGS1 | enzyme activity, inhibitor | 10 µM | 31 |
| Cn1cc(-c2cc(F)cc(N3CCn4c(cc5c4CCCC5)C3=O)c2CO)cc(Nc2ccc(N3CCN(C4COC4)CC3)cn2)c1=O | Aurora kinase A (AURKA, Homo sapiens, UniProt O14965) | enzyme activity, inhibitor | 0.1 µM | 10 |
| COc1ccc(S(=O)(=O)N(CC(=O)NO)CC(C)C)cc1 | MMP3 | enzyme activity, inhibitor | 10 nM | 20 |
| CN(C(=O)Oc1nsnc1N1CCCCC1)c1ccc(C#N)cc1 | FAAH | enzyme activity, inhibitor | 10 µM, cell membranes | 19 |
| C[C@H](C(=O)N[C@H]1COc2ccccc2[C@@H]1S(C)(=O)=O)c1ccc(F)cc1 | PTGS1 | enzyme activity, inhibitor | 10 µM | -24 |
| CN(C(=O)Oc1nsnc1N1CCCCC1)c1ccc([N+](=O)[O-])cc1 | FAAH | enzyme activity, inhibitor | 10 µM, cell membranes | 19 |
| C#Cc1n[nH]c2c(-c3cn(C(C)c4ccccn4)c(=O)[nH]c3=O)cc(F)cc12 (centres unmarked) | ROCK1 | enzyme activity, inhibitor | 1 µM | -2.6 |
